Reference: ChEMBL document CHEMBL3763095, “Naphtho[1',2':4,5]imidazo[1,2-a]pyridine-5,6-diones: Synthesis, enzymatic reduction and cytotoxic activity” (Bioorg Med Chem Lett, 2016)
The source made the active and inactive calls. The rule behind the calls is not given here.

Experiments:
[1] = biological target: NAD(P)H dehydrogenase [quinone] 1 (Homo sapiens) (UniProt P15559); assay: Activity of NQO1 (unknown origin) assessed as reduction of cytochrome c at 5 to 15 uM by spectrophotometric analysis relative to NADPH oxidation rate; design: scale not given: the % may be the effect or the level left
Chain of NAD(P)H dehydrogenase [quinone] 1 (Homo sapiens) (P15559 whole entry): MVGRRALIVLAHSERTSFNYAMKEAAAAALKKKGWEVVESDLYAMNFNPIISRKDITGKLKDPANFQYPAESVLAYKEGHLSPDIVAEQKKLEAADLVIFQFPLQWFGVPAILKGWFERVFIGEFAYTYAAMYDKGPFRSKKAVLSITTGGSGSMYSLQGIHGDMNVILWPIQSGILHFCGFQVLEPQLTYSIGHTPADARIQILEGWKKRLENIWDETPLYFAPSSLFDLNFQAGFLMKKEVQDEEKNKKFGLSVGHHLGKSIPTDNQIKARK
Outline: (§1)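 NQO1-catalysed quinone reduction coupled to cytochrome c (50 µM) as the terminal single-electron acceptor.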

Salmonella enterica = assay: Antibacterial activity against Salmonella enterica SL 5676 after 16 hrs by two-fold microdillution method; assay type: functional, organism-based
[2] = biological target: NAD(P)H dehydrogenase [quinone] 1 (Homo sapiens) (UniProt P15559); assay: Activity of NQO1 (unknown origin) assessed as O2 uptake at 5 to 15 uM by polarographic analysis in the presence of catalase and 150 to 200 uM NADPH
Escherichia coli = assay: Antibacterial activity against Escherichia coli ATCC 25922 after 16 hrs by two-fold microdillution method; assay type: functional, organism-based
[3] = biological target: NAD(P)H dehydrogenase [quinone] 1 (Homo sapiens) (UniProt P15559); assay: Activity of NQO1 (unknown origin) assessed as reduction of cytochrome c at 5 to 15 uM in the presence of superoxide dismutase and 150 to 200 uM of NADPH; outline: as §1
[4] = biological target: NAD(P)H dehydrogenase [quinone] 1 (Homo sapiens) (UniProt P15559); assay: Substrate inhibition of NQO1 (unknown origin) by spectrophotometric analysis in the presence of 12.5 to 200 uM NADPH

Compound	Activity [1]	Activity (Salmonella enterica)	Activity [2]	Activity (Escherichia coli)	Activity [3]	inhibition [4]
O=C1C(=O)c2c(nc3ncccn23)-c2ccccc21	180%	inactive	inactive	inactive	inactive	
O=C1C(=O)c2c(nc3ccc4ccccc4n23)-c2ccccc21	180%	inactive	inactive	inactive	inactive	
Cc1cccn2c3c(nc12)-c1ccccc1C(=O)C3=O	180%	inactive	inactive	inactive	inactive	
O=C1C(=O)c2c(nc3ccc(F)cn23)-c2ccccc21	180%	inactive	inactive	inactive	inactive	
O=C1C(=O)c2c(nc3ccc(Cl)cn23)-c2ccccc21	180%	inactive	inactive	inactive	inactive	
Cc1ccn2c3c(nc2c1)-c1ccccc1C(=O)C3=O	180%	inactive	inactive	inactive	inactive	
Cc1ccc2nc3c(n2c1)C(=O)C(=O)c1ccccc1-3	180%	inactive	inactive	inactive	inactive	
O=C1C(=O)c2c(nc3ccccn23)-c2ccc([N+](=O)[O-])cc21	180%	inactive	inactive	inactive	inactive	
O=C1C(=O)c2c(nc3ccc(C(F)(F)F)cn23)-c2ccccc21	180%	inactive	inactive	inactive	inactive	
COc1ccc2nc3c(n2c1)C(=O)C(=O)c1ccccc1-3	180%	inactive	inactive	inactive	inactive	Active
O=C1C(=O)c2c(nc3ccc([N+](=O)[O-])cn23)-c2ccccc21	180%	inactive	inactive	inactive	inactive	
O=C1C(=O)c2c(nc3ccc(Br)cn23)-c2ccccc21	180%	inactive	inactive	inactive	inactive	
O=C1C(=O)c2c(nc3ccccn23)-c2ccccc21	180%	inactive	inactive	inactive	inactive	Active
